In general, MIC refers to the smallest concentration in the dilution series that meets the test's criterion for growth inhibition. By inhibition is commonly meant the relative decrease from the control value, in per cent.

Three molecules from ChEMBL document CHEMBL2311473, “Characterization of antimicrobial, cytotoxic, and antiendotoxin properties of short peptides with different hydrophobic amino acids at "a" and "d" positions of a heptad repeat sequence” (J Med Chem, 2013) can be followed below.

Each structure is given as a SMILES string. ≈ marks a conversion by molar mass, not a printed value. Calls of active or inactive are those of the source.

The subject of series [1] is Trichophyton mentagrophytes. Description: Antifungal activity against Trichophyton mentagrophytes after 96 hrs by NCCLS microbroth dilution method. In kind it is functional. In outline: (§1)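 Microbroth dilution in MOPS-buffered RPMI 1640 following NCCLS guidelines. Inoculum 1−5 × 10^3 cells/mL, peptide range 50−0.36 (mass/mL). Plates held in a moist chamber at 35 °C and A492 read after 48 h (Candida spp.), 72 h (A. fumigatus, S. schenckii, C. neoformans) or 96 h (T. mentagrophytes). MIC taken as 90% growth inhibition versus growth control.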
A general note: In broth dilution the organism is exposed to a series of concentrations in liquid medium.

Series [2] can be described thus: Binding affinity to PE/PG lipid vesicles assessed as decrease in decrease in acrylamide-induced tryptophan fluorescence quenching at 1 uM. The format is physicochemical. In outline:
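Acrylamide quencher added in aliquots from 3.0 M stock to peptide with PC/Chol (8:1) or PE/PG (7:3) SUVs, peptide/lipid 1:100. Trp excited at 295 nm. Values corrected for dilution and vesicle-blank scatter, then fitted to Stern–Volmer F0/F = 1 + KSV[Q].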

Series [3] concerns Lipopolysaccharide (LPS). Description: Binding affinity to LPS assessed as inhibition of LPS-induced LAL enzyme activation at 9 uM after 30 mins by spectrophotometric analysis. In outline: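 Chromogenic limulus amoebocyte lysate endotoxin kit. Peptide binding to LPS estimated from inhibition of LPS-induced LAL enzyme activation, i.e. reduced substrate colour, and reported as percentage LPS binding.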

For series [4], the system named is Staphylococcus epidermidis. Put plainly: Antibacterial activity against Staphylococcus epidermidis NRRL B-4268 after 18 hrs by broth dilution method. The format is functional. To be noted: NRRL B-4268, 18 h. The essentials:
(§2)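 Bacteria grown aerobically at 37 °C in Mueller-Hinton broth to mid-log phase (OD600), diluted to ~10^6 cfu/mL, then mixed 1:1 with 2-fold serial peptide dilutions in water. Incubation ~18 h at 37 °C before MIC read-out (μM).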

Series [5] can be described thus: Cytotoxicity against human RBC assessed as induction of membrane damage at 25 uM after 5 mins by annexin V-FITC staining-based FACS flow cytometric analysis. The format is cell-based. To be noted: erythrocyte. In outline: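 hRBCs (~3.0 × 10^7 cells/mL) treated with peptide (~25.0 μM) for 5 min at room temperature. Stained with FITC-annexin V and analysed by flow cytometry, 10000 events, compared with untreated control.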
For orientation: In flow cytometry, cells or beads pass a laser one at a time.

In another series the test system is NIH3T3. Put plainly: Cytotoxicity against mouse 3T3 cells assessed as cell viability up to 25 uM by MTT assay. The format is cell-based. In outline:
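Murine 3T3 fibroblasts, grown in DMEM/IMDM with 10% FCS at 37 °C, 5% CO2, seeded at 10000 cells/well. Viability after peptide exposure measured by MTT (mitochondrial dehydrogenase) across a dose range.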
(In general: Tetrazolium dyes change colour on reduction, which living cells bring about.)

Series [6] in a line: Induction of dissipation of diffusion potential in PC/Chol lipid vesicles by fluorescence assay. The format is physicochemical. The essentials: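 SUVs of PC/Chol (8:1 w/w) or PE/PG (7:3 w/w) treated with peptide. Dissipation of diffusion potential taken as percentage fluorescence recovery ~5 min after peptide addition, with valinomycin used for reference levels. Plotted against peptide/lipid molar ratio.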

Series [7] can be described thus: Drug uptake in human RBC assessed as membrane localization at 9 uM after 10 to 30 mins by confocal microscopic analysis. In kind it is ADME. To be noted: erythrocyte. The essentials:
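Fresh hRBCs (3% in PBS) incubated with NBD-labeled peptide (~9.0 μM) for 10–30 min at 37 °C. Washed, fixed in 2% paraformaldehyde 10 min, and imaged by confocal microscopy at constant photomultiplier setting.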

A further series concerns Klebsiella pneumoniae. Put plainly: Antibacterial activity against Klebsiella pneumoniae ATCC 27736 after 18 hrs by broth dilution method. The format is functional. To be noted: ATCC 27736, 18 h. The essentials: as §2
Series [8] relates to Staphylococcus aureus. Description: Antibacterial activity against Staphylococcus aureus ATCC 9144 after 18 hrs by broth dilution method. The format is functional. To be noted: ATCC 9144, 18 h. In outline: as §2
The nature of series [9]: Binding affinity to PC/Chol lipid vesicles assessed as induction of large blue shift at 1 uM by fluorescence assay. The format is physicochemical.
Series [10] concerns RAW264.7. Put plainly: Antiinflammatory activity in mouse RAW264.7 cells assessed as downregulation of LPS-induced iNOS2 expression at 4.5 uM after 24 hrs by Western blotting analysis. The format is functional, cell-based. The essentials: (§3)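 RAW 264.7 cells (~2 × 10^5) stimulated with LPS 1 μg/mL plus peptide 4.5 μM for 24 h. Cells washed in ice-cold PBS and lysed in Laemmli buffer. SDS-PAGE (8% gel iNOS-2, 12% TNF-α), nitrocellulose transfer, alkaline phosphatase secondary with NBT/BCIP. Band densities normalized to β-actin. LPS-only and untreated cells served as controls.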

For the next series, the system named is Escherichia coli. Description: Antibacterial activity against Escherichia coli ATCC 10536 after 18 hrs by broth dilution method. To be noted: ATCC 10536, 18 h. The format is functional. The essentials: as §2
The nature of series [11]: Cytotoxicity against human RBC assessed as induction of membrane depolarization at up to 16 uM by DiSC3(5) staining-based fluorescence assay. In kind it is cell-based. To be noted: erythrocyte. The essentials:
(§4)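 Membrane potential dye diS-C3-5 preincubated 1 h with hRBC or S. aureus suspensions; I0 is steady-state fluorescence after this incubation. Peptide then added at varying concentrations. Depolarization expressed as percentage fluorescence recovery (Ft) versus peptide concentration.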

The next series has as its system Cryptococcus neoformans. Put plainly: Antifungal activity against Cryptococcus neoformans after 72 hrs by NCCLS microbroth dilution method. The format is functional. In outline:
as §1

The test system of series [12] is RAW264.7. Put plainly: Antiinflammatory activity in mouse RAW264.7 cells assessed as inhibition of LPS-induced TNFalpha secretion at 1.5 to 4.5 uM after 12 hrs by ELISA. The format is functional, cell-based. In outline:
(§5)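 RAW 264.7 cells treated with LPS alone or LPS plus peptide. TNF-α and IL-6 measured by ELISA in culture supernatant and expressed as percentage inhibition of LPS-induced secretion. Mean of three independent experiments, SD shown.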

Another series deals with Bacillus subtilis. Put plainly: Antibacterial activity against Bacillus subtilis ATCC 6633 after 18 hrs by broth dilution method. In kind it is functional. To be noted: ATCC 6633, 18 h. The essentials: as §2
In series [13] the test system is RAW264.7. Put plainly: Antiinflammatory activity in mouse RAW264.7 cells assessed as inhibition of LPS-induced IL6 secretion at 1.5 to 4.5 uM after 12 hrs by ELISA. In kind it is functional, cell-based. The essentials:
as §5

For series [14], the system named is Staphylococcus aureus. Description: Bactericidal activity against Staphylococcus aureus ATCC 9144 assessed as induction of membrane depolarization at up to 7 uM by DiSC3(5) staining-based fluorescence assay. The format is functional, organism-based. The essentials: as §4
The test system of another series is Aspergillus fumigatus. Put plainly: Antifungal activity against Aspergillus fumigatus after 72 hrs by NCCLS microbroth dilution method. In kind it is functional. The essentials: as §1
Series [15] deals with RAW264.7. Put plainly: Antiinflammatory activity in mouse RAW264.7 cells assessed as downregulation of LPS-induced TNFalpha expression at 4.5 uM after 24 hrs by Western blotting analysis. In kind it is functional, cell-based. In outline: as §3
For series [16], the system named is Staphylococcus aureus. Put plainly: Antibacterial activity against methicillin-resistant Staphylococcus aureus after 18 hrs by broth dilution method. In kind it is functional. The essentials: as §2
For another series, the system named is Pseudomonas aeruginosa. Put plainly: Antibacterial activity against Pseudomonas aeruginosa ATCC BAA-427 after 18 hrs by broth dilution method. The format is functional. To be noted: ATCC BAA-427, 18 h. In outline: as §2
Series [17] deals with Lipopolysaccharide (LPS). Description: Binding affinity to FITC-tagged LPS assessed as induction of disintegration up to 40 uM by […]. To be noted: in the assay text read “fluorescence dequenching” for “circular dichroism”. The essentials: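 FITC-LPS (0.5 μg/mL) titrated with increasing peptide concentrations. Disaggregation read as dequenching, i.e. rise in FITC fluorescence, monitored after each addition until emission reached equilibrium.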

`C[C@H](N)C(=O)O` [ALANINE]: the MIC is more than 25 µM in series [1]; 8 µM (≈ 0.713 µg/mL) in series [4]; 25 µM (≈ 2.23 µg/mL) in the series with Klebsiella pneumoniae; 6.25 µM (≈ 0.557 µg/mL) with Staphylococcus aureus [8]; 4.5 µM (≈ 0.401 µg/mL) against Escherichia coli; more than 25 µM with Cryptococcus neoformans. Moreover, the minimum inhibitory concentration (MIC) against Bacillus subtilis is 20 µM (≈ 1.78 µg/mL); in the series on Aspergillus fumigatus, more than 25 µM; against Staphylococcus aureus [16], more than 25 µM; with Pseudomonas aeruginosa, 6.25 µM (≈ 0.557 µg/mL). Further, the Activity entry in series [2] is given as “Active”; in series [5], “Non-toxic”; in the series on NIH3T3, “Toxic”; in series [6] it was “Active”; in [9] it was “Not Active”; in series [11], “Non-toxic”. The inhibition with Lipopolysaccharide (LPS) [3] worked out at 7%. For the same molecule, the Drug uptake entry in series [7] is recorded as “Not Active”. For the same molecule, the outcome with RAW264.7 [10], in the series on Staphylococcus aureus [14], with RAW264.7 [15] and with Lipopolysaccharide (LPS) [17] was Active. Moreover, the inhibition entry with RAW264.7 [12] and in the series with RAW264.7 [13] was “Active” throughout.
As to `CC(C)C[C@H](N)C(=O)O` [LEUCINE], the MIC was found to be 1.56 µM (≈ 0.205 µg/mL) in series [1]; 12.1 µM (≈ 1.59 µg/mL) in series [4]; 6.2 µM (≈ 0.813 µg/mL) against Klebsiella pneumoniae; 6.25 µM (≈ 0.82 µg/mL) against Staphylococcus aureus [8]; 6.25 µM (≈ 0.82 µg/mL) with Escherichia coli; 6.1 µM (≈ 0.8 µg/mL) in the series with Cryptococcus neoformans. In addition, the MIC is 10.5 µM (≈ 1.38 µg/mL) with Bacillus subtilis, 3.1 µM (≈ 0.407 µg/mL) in the series with Aspergillus fumigatus, 6.25 µM (≈ 0.82 µg/mL) in the series with Staphylococcus aureus [16] and 11.2 µM (≈ 1.47 µg/mL) against Pseudomonas aeruginosa. Further, the Activity entry in series [2] is listed as “Active”; in [5], “Toxic”; in the series on NIH3T3, “Toxic”; in series [6], “Active”; in series [9] it was “Active”; in series [11], “Toxic”. The inhibition with Lipopolysaccharide (LPS) [3] stood at 90%. For the same molecule, the Drug uptake entry in series [7] is given as “Active”. Moreover, the result in the series with RAW264.7 [10], in the series on Staphylococcus aureus [14], in the series with RAW264.7 [15] and in the series on Lipopolysaccharide (LPS) [17] was Active. Further, the inhibition result in the series on RAW264.7 [12] and with RAW264.7 [13] was “Active” in each case.
For the molecule `CC(C)[C@H](N)C(=O)O` [VALINE], the MIC in series [1] came out at 6 µM (≈ 0.703 µg/mL); in series [4], 6 µM (≈ 0.703 µg/mL); against Klebsiella pneumoniae, 3.2 µM (≈ 0.375 µg/mL); with Staphylococcus aureus [8] it was 5.1 µM (≈ 0.597 µg/mL); with Escherichia coli, 3 µM (≈ 0.351 µg/mL); against Cryptococcus neoformans, 8.4 µM (≈ 0.984 µg/mL). Besides, the MIC with Bacillus subtilis worked out at 6.8 µM (≈ 0.797 µg/mL); in the series on Aspergillus fumigatus, 8.4 µM (≈ 0.984 µg/mL); against Staphylococcus aureus [16] it was 12.5 µM (≈ 1.46 µg/mL); with Pseudomonas aeruginosa, 3.2 µM (≈ 0.375 µg/mL). Further, the Activity result in [2] is on record as “Active”; in series [5] it was “Non-toxic”; with NIH3T3, “Toxic”; in series [6] it was “Active”; in [9], “Not Active”; in series [11], “Non-toxic”. The inhibition in the series with Lipopolysaccharide (LPS) [3] turned out to be 22%. For the same molecule, in series [7], the Drug uptake result is “Active”. In addition, the result with RAW264.7 [10], in the series with Staphylococcus aureus [14], with RAW264.7 [15] and in the series on Lipopolysaccharide (LPS) [17] was Active. Besides, the inhibition result in the series with RAW264.7 [12] and in the series on RAW264.7 [13] was “Active” throughout.
